These results are taken from ChEMBL document CHEMBL4020802, “Fused bi-heteroaryl substituted hydantoin compounds as TACE inhibitors” (Bioorg Med Chem Lett, 2017).

Some results are limits rather than exact numbers.

Data set [1] can be described thus: Oral bioavailability in dog at 3 mg/kg. The format is ADME, organism-based, Canis lupus familiaris. Conditions: in vivo. In a few lines:
(§1)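 Oral dosing of rats, dogs and monkeys, with compounds given as Na+ or HCl salts in a 0.4% HPMC formulation. Doses were 10 mg/kg in rat, 2 or 3 mg/kg in dog, and 3 or 10 mg/kg in monkey. Plasma exposure was reported as AUC in µM·h, and oral bioavailability as F%.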

Data set [2] is described as follows: Clearance in rat at 3 mg/kg, iv. The format is ADME, organism-based. Conditions: in vivo.
Another data set concerns Blood. The experiment in a line: Antiinflammatory activity in human whole blood assessed as inhibition of LPS-induced TNF-alpha release preincubated for 1 hr followed by LPS addition after 3.5 hrs by ELISA method. In kind it is functional. On the technique in general: ELISA stands for enzyme-linked immunosorbent assay.
The nature of data set [3]: Oral bioavailability in rat at 10 mg/kg. As to conditions: in vivo. The format is ADME, organism-based. Summed up: as §1
The nature of data set [4]: AUC in dog at 3 mg/kg, po. In kind it is ADME, organism-based, Canis lupus familiaris. As to conditions: in vivo. Summed up: as §1
Data set [5] is described as follows: Permeability from apical side to basolateral side in human Caco2 cells. The format is ADME, cell-based. As to conditions: Caco-2, read-out: permeability.
Data set [6] can be described thus: Clearance in monkey at 1 mg/kg, iv. The format is ADME, organism-based, Macaca mulatta. Conditions: rhesus monkey, in vivo.
A short description of data set [7]: AUC in monkey at 10 mg/kg, po. As to conditions: rhesus monkey, in vivo. The format is ADME, organism-based, Macaca mulatta. In a few lines: as §1
Data set [8] addresses Disintegrin and metalloproteinase domain-containing protein 17 (Homo sapiens, UniProt P78536). As to the kind of experiment: Inhibition of catalytic domain TACE (unknown origin) by FRET assay.
The nature of data set [9]: AUC in rat at 10 mg/kg, po. The format is ADME, organism-based. As to conditions: in vivo. In a few lines: as §1
A short description of data set [10]: Oral bioavailability in monkey at 10 mg/kg. In kind it is ADME, organism-based, Macaca mulatta. Conditions: rhesus monkey, in vivo. Summed up:
as §1

A short description of data set [11]: AUC in rat. Conditions: in vivo. The format is ADME. Further details: concentration or dose not given beside the values.
A short description of data set [12]: Clearance in dog at 0.5 mg/kg, iv. In kind it is ADME, organism-based, Canis lupus familiaris. Conditions: in vivo.
Data set [13] in a line: Oral bioavailability in monkey at 3 mg/kg. Conditions: rhesus monkey, in vivo. The format is ADME, organism-based, Macaca mulatta. Summed up: as §1
Data set [14] addresses 72 kDa type IV collagenase (Homo sapiens, UniProt P08253). The experiment in a line: Inhibition of MMP2 (unknown origin).
A further data set deals with Collagenase 3 (Homo sapiens, UniProt P45452). The experiment in a line: Inhibition of MMP13 (unknown origin).
Data set [15] has as its target Matrix metalloproteinase-9 (Homo sapiens, UniProt P14780). As to the kind of experiment: Inhibition of MMP9 (unknown origin).
The next data set deals with T1, Matrilysin (Homo sapiens, UniProt P09237).
T1 sequence (P09237 whole entry): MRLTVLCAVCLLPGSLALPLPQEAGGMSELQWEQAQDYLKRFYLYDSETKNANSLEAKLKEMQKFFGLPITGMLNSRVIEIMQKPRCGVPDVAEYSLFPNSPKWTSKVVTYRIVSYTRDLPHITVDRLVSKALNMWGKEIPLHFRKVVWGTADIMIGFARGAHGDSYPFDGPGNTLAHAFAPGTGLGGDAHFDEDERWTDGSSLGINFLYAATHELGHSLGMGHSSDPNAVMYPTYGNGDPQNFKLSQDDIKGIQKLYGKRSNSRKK
As to the kind of experiment: Inhibition of MMP7 (unknown origin).

The next data set deals with Stromelysin-1 (Homo sapiens, UniProt P08254). As to the kind of experiment: Inhibition of MMP3 (unknown origin).
Chain of Stromelysin-1 (P08254 whole entry): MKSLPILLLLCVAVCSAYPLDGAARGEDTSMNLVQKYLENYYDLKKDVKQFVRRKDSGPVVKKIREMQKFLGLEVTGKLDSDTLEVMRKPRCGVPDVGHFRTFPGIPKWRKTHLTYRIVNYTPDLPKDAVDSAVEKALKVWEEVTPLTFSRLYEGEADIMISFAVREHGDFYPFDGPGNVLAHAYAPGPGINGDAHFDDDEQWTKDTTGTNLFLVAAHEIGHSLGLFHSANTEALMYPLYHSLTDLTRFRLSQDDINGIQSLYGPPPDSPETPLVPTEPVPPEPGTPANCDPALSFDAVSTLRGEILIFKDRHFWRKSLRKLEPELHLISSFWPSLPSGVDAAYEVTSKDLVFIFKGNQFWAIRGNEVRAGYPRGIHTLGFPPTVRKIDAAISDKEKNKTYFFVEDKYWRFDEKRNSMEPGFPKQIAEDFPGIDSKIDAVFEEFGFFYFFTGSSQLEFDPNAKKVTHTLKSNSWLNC
The target of data set [16] is Matrix metalloproteinase-14 (Homo sapiens, UniProt P50281). As to the kind of experiment: Inhibition of MMP14 (unknown origin).
Another data set deals with T2, Interstitial collagenase (Homo sapiens, UniProt P03956).
T2 sequence (P03956 whole entry): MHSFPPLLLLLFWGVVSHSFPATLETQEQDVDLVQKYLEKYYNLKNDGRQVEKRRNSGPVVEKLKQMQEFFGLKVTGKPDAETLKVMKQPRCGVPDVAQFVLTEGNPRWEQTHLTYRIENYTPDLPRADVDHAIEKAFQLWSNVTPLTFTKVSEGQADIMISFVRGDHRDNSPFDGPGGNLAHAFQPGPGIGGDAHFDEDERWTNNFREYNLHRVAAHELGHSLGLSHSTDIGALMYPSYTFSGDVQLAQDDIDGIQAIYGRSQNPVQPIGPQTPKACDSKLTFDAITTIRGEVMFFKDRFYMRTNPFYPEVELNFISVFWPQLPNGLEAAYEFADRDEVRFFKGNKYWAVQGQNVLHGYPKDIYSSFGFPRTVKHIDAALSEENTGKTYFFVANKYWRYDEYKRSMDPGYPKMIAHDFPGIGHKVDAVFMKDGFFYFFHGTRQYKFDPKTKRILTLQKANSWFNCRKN
The experiment in a line: Inhibition of MMP1 (unknown origin).

For data set [17], the target named is T3, Disintegrin and metalloproteinase domain-containing protein 10 (Homo sapiens, UniProt O14672).
T3 sequence (O14672 whole entry): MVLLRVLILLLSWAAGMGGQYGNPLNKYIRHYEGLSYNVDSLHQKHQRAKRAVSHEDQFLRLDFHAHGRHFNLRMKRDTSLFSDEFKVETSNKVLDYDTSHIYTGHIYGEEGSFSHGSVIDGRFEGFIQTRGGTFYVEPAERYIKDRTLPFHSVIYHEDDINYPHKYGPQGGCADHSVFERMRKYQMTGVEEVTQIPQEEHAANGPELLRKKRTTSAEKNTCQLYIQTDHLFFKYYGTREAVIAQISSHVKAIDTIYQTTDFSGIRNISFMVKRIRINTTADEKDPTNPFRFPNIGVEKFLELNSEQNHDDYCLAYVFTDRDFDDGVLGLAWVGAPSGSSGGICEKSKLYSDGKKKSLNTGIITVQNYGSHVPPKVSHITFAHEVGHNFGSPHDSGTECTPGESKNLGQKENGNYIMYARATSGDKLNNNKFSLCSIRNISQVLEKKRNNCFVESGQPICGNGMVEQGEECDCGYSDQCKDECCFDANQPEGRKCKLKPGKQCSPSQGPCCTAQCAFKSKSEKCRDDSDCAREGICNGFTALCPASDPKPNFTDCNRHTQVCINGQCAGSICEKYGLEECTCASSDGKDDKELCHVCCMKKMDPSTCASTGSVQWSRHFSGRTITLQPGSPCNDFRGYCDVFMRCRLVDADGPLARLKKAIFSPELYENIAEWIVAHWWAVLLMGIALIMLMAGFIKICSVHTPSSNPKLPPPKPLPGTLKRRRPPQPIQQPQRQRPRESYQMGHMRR
The experiment in a line: Inhibition of ADAM10 (unknown origin).

Data set [18] can be described thus: AUC in monkey at 3 mg/kg, po. As to conditions: rhesus monkey, in vivo. The format is ADME, organism-based, Macaca mulatta. In a few lines: as §1

Chain of Disintegrin and metalloproteinase domain-containing protein 17 (P78536 whole entry, the tested form may be a part): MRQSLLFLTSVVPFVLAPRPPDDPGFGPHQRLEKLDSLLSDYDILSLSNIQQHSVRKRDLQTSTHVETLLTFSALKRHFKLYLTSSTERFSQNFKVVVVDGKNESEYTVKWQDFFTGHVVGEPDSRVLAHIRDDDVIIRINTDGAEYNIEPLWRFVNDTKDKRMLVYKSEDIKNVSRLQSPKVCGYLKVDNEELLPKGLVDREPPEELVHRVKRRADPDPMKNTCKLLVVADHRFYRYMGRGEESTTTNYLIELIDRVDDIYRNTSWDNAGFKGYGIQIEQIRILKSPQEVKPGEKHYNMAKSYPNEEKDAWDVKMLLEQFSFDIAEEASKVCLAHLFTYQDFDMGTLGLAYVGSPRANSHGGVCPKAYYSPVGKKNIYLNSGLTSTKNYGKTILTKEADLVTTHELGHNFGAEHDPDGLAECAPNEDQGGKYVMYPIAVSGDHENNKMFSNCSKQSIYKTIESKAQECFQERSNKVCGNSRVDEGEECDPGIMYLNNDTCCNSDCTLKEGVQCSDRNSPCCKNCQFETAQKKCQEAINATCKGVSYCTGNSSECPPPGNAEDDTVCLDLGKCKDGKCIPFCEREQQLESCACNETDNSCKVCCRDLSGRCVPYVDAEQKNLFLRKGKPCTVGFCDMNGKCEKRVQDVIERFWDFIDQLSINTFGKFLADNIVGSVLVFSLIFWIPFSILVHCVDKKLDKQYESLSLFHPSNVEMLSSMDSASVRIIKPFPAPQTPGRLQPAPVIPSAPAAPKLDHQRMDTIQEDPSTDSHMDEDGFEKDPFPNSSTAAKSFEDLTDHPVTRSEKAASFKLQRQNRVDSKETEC
Chain of Matrix metalloproteinase-9 (P14780 whole entry): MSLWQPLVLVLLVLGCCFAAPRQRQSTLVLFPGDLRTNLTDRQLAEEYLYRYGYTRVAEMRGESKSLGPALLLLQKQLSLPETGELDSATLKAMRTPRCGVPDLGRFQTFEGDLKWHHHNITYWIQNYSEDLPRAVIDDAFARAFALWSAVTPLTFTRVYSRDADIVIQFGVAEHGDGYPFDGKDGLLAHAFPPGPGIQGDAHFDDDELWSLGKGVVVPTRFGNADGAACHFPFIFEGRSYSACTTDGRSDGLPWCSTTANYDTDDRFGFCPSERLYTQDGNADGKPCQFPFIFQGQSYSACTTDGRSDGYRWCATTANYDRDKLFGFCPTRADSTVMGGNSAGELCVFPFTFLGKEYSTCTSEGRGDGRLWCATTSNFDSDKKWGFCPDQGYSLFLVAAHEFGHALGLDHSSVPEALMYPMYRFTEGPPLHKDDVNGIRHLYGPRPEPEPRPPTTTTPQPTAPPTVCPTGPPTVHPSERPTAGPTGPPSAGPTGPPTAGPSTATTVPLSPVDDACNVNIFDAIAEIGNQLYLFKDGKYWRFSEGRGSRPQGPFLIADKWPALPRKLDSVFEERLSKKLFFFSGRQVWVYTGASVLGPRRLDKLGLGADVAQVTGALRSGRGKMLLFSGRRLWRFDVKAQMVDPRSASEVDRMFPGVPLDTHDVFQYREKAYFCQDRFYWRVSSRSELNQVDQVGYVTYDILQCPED
Chain of 72 kDa type IV collagenase (P08253 whole entry): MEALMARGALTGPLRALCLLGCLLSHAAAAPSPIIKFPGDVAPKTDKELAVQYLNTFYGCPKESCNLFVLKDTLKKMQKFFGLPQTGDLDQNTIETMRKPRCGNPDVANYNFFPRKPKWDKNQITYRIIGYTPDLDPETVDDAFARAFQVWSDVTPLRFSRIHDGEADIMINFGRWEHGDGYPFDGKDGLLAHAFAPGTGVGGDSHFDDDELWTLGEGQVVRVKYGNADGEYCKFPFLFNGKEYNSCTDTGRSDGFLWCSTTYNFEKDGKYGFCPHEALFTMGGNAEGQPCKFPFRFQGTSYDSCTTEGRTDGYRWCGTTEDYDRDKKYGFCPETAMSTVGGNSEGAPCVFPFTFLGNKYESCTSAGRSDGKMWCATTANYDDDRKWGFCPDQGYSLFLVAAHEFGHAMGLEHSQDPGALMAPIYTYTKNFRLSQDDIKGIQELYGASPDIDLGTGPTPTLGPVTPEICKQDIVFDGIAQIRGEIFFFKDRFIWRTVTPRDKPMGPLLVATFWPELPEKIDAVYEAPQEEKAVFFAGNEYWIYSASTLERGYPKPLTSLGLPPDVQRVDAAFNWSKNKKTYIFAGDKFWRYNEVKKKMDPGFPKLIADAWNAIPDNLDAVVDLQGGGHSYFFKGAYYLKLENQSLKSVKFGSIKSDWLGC

On to `COc1ccc2c(c1)C(=O)N(C[C@@]1(c3cc4ncccc4o3)NC(=O)NC1=O)C2`, for which the bioavailability was 82% in data set [1], 35% in [3] and 46% in [10]. Also, the clearance in [2] worked out at 15 mL/min/kg; in data set [6], 11 mL/min/kg; in data set [12] it was 3 mL/min/kg. Also, the IC50 in the data set on Blood was 290 nM. Further, the AUC in data set [4] was 41 µM·h; in data set [7], 22 µM·h; in [9], 10 µM·h; in data set [11] it was 27 µM·h. Also, the Papp A→B in [5] worked out at 1.2 ×10⁻⁶ cm/s. Besides, the Ki in data set [8] is 0.5 nM.
In the case of `COc1ccc2c(c1)C(=O)N(C[C@@]1(c3cc4cnccc4o3)NC(=O)NC1=O)C2`, the bioavailability in [1] is 98%; in [13], 19%; in [3] it was 58%. In addition, the values for the clearance in data set [2], in data set [6] and in [12] were 23 mL/min/kg, 7 mL/min/kg and 3 mL/min/kg, respectively. Moreover, the IC50 with Blood is 270 nM; in data set [14], 533 nM; against Collagenase 3, 684 nM; in [15], 1760 nM; against Matrilysin, more than 40 µM; on Stromelysin-1, 5.5 µM. The IC50 was 239 nM in [16] and 4.71 µM on Interstitial collagenase. Besides, the AUC was 52 µM·h in data set [4], 11 µM·h in data set [9], 13 µM·h in data set [11] and 10 µM·h in [18]. Moreover, the Papp A→B in [5] came out at 1.5 ×10⁻⁶ cm/s. Besides, the Ki was found to be 0.7 nM in data set [8] and 144 nM in data set [17].

The bioavailability is the share of a dose that reaches the circulation, judged against a reference dose that is usually intravenous. The clearance is a measure of how efficiently the substance is removed, as volume per time. Usually IC50 stands for the concentration that gives 50% inhibition. The term AUC denotes the area under the concentration-time curve, a measure of exposure. Usually Ki stands for a measure of affinity in units of concentration, obtained from inhibition or displacement.
